We go through eight compounds from ChEMBL document CHEMBL2046390, “Carnosine analogues containing NO-donor substructures: synthesis, physico-chemical characterization and preliminary pharmacological profile” (Eur J Med Chem, 2012).

Series [1] relates to Rattus norvegicus. In words: Protection against hypoxia-induced brain damage in Wistar rat ischemia-reperfusion injury model assessed as reduction of cerebral infarct volume at 500 mg/kg, iv administered at beginning of reperfusion and again after 6 hrs measured 24 hrs after reperfusion. Details: dose 500 mg/kg. Type of series: functional, organism-based. In a few lines:
(§1)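 Male Wistar rats, 210–230 g, anaesthetised with Zoletil and kept at 37 °C, underwent 30 min carotid occlusion then 24 h reperfusion; n = 5 per group. Compounds in 5% DMSO given i.v. at reperfusion onset and again after 6 h. Infarct volume from 2-mm coronal brain slices stained with 2% TTC, 37 °C, 30 min. Serum TNF-α by ELISA (pg/mL); means ± SEM.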

Series [2] relates to Rattus norvegicus. In words: Reduction of ischemia-reperfusion-induced TNFalpha level increase in Wistar rat serum at 500 mg/kg, iv by ELISA. The format is functional, organism-based. Details: dose 500 mg/kg. In a few lines: as §1
Series [3] deals with Serum. The series is described as follows: Metabolic stability of the compound in human serum at 0.5 mM after 3 hrs by RP-HPLC analysis. Type of series: ADME, cell-free. The note with it: 500 µM. In a few lines: (§2)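 A 10 mM aqueous stock was added to human serum preheated to 37 °C, giving 0.5 mM final, then incubated at 37 ± 0.5 °C. Aliquots were deproteinized with acetonitrile/0.1% TFA, centrifuged, filtered and analysed by RP-HPLC on C18 with diode-array detection, using methanol/20 mM sodium acetate pH 4.5–5 mM SDS mobile phase.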

For series [4], the system named is Thoracic aorta. In words: Vasodilator activity in Wistar rat endothelium-denuded thoracic aorta assessed as inhibition of L-phenylephrine-induced contraction at 1 mM. Type of series: functional. The procedure, abridged: (§3)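 Rat aortic strips equilibrated 90 min, then contracted with 1 μM L-phenylephrine. Cumulative concentration-response curves were run at the plateau, with isometric recording. EC50 is the concentration giving 50% relaxation, mean of at least 5 determinations. ODQ 1 μM was added 5 min before contraction in a separate series.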

A short description of series [5]: Binding affinity to Cu2+ assessed as formation of compound-cu2+ complex formation by pH-metric technique. The format is physicochemical. In a few lines:
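Compound and CuCl2, equimolar at 1 mM in water, acidified to pH 1.8 with 0.5 N HCl, then titrated with 0.5 N KOH to pH 12.2. Run under nitrogen at 25.0 ± 0.1 °C, ionic strength 0.15 M KCl, at least three titrations. Formation constants fitted from pH-metric data.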

Series [6] can be described thus: Lipophilicity, log D of the compound at pH 7.4 by shake-flask method. Type of series: physicochemical. The following applies: buffer. In a few lines:
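Shake-flask partition between n-octanol and phosphate buffer pH 7.4 (ionic strength 0.15 M KCl), phases presaturated 4 h. Compound about 0.1 mM in the aqueous phase; shaken about 20 min, centrifuged, aqueous concentration read by UV at 230 nm. At least 6 determinations per compound.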

A short description of series [7]: Antioxidant activity against CuSO4-induced LDL oxidation assessed as delta-lag time at 100 uM by spectrophotometric analysis. Type of series: functional. The procedure, abridged: (§4)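 Human LDL isolated by ultracentrifugation (density 1.019-1.063 g/mL), EDTA removed by desalting, diluted in 10 mM phosphate buffer pH 7.4 to 50 μg protein/mL; compound 100 μM final. Oxidation started with 2.5 μM CuSO4 at 37 °C; conjugated dienes followed at 234 nm. Lag phase versus control; propagation rate from ΔA234 over time using ε234 = 29500 M-1 cm-1.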

A short description of series [8]: Antioxidant activity against CuSO4-induced LDL oxidation measured per mg of LDL product assessed as propagation rate of the oxidation at 100 uM by spectrophotometric analysis. Type of series: functional. The procedure, abridged:
as §4

A short description of series [9]: Antioxidant activity assessed as (E)-4-hydroxy-trans-2,3-nonenal scavenging activity in phosphate buffer at pH 7.4 at 1 mM after 24 hrs by reverse-phase HPLC analysis relative to control. The format is functional. The procedure, abridged:
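HNE 50 μM incubated with compound 1 mM in 1 mM phosphate buffer pH 7.4 at 37 °C for up to 24 h. Remaining HNE measured directly by reverse-phase HPLC. Scavenging % = 100 − (HNE left with scavenger / HNE left in control × 100).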

For series [10], the system named is Thoracic aorta. In words: Vasodilator activity in Wistar rat endothelium-denuded thoracic aorta assessed as inhibition of L-phenylephrine-induced contraction. The format is functional, tissue-based. The procedure, abridged: as §3
The subject of series [11] is Thoracic aorta. The series is described as follows: Vasodilator activity in Wistar rat endothelium-denuded thoracic aorta assessed as inhibition of L-phenylephrine-induced contraction in presence of ODQ. Type of series: functional, tissue-based. In a few lines:
as §3

Series [12] relates to Rattus norvegicus. In words: Reduction of ischemia-reperfusion-induced TNFalpha level increase in Wistar rat serum at 1 g/kg, iv by ELISA. Type of series: functional, organism-based. In a few lines:
as §1

Series [13] deals with Rattus norvegicus. The series is described as follows: Protection against hypoxia-induced brain damage in Wistar rat ischemia-reperfusion injury model assessed as reduction of cerebral infarct volume at 1 g/kg, iv administered at beginning of reperfusion and again after 6 hrs measured 24 hrs after reperfusion. The format is functional, organism-based. In a few lines: as §1

Series [14] can be described thus: Half life in human serum at 0.5 mM by RP-HPLC analysis. Type of series: ADME, cell-free. In a few lines: as §2

Activity calls are given as the source filed them. The rule behind the calls is not given here.

On to `CCCNC(=O)[C@H](Cc1c[nH]cn1)NC(=O)CCN`, for which the outcome in series [1] was Active. Besides, the outcome in series [2] was inactive. In addition, in [3], the Stability entry is “Stable”.
Take `NCCC(=O)N[C@@H](Cc1c[nH]cn1)C(=O)NCCCO[N+](=O)[O-]`: in series [4], the inhibition at 1000 µM came to 46%. Also, the Stability result in series [3] is given as “Stable”. The Activity result in series [5] is “Active”; in series [8], 3.9 nmol/min; in series [9], 75.4%; in series [10] it was “Dose-dependent effect”. Further, in series [6], the logD was -2.43. Moreover, the TIME in series [7] was found to be 1.5 h. Moreover, the outcome in series [11] was inactive.
As for `NCCC(=O)N[C@@H](Cc1c[nH]cn1)C(=O)NC[C@H](CO[N+](=O)[O-])O[N+](=O)[O-]`, the outcome in series [1] and in [2] was Active. In series [3], the Stability entry is “Stable”. Moreover, the Activity result in series [5] was “Active”; in series [8] it was 5.8 nmol/min; in [9], 77.6%; in [10] it was “Dose-dependent effect”. The compound also showed a logD in [6] of -2.19. In addition, the TIME in [7] was 1.47 h. For the same compound, the EC50 in series [10] worked out at 70 µM. The result in series [11] was inactive.
Consider `NCCC(=O)N[C@@H](Cc1c[nH]cn1)C(=O)O`, for which the outcome in series [12] was inactive. The Activity entry in [10] was “Dose-dependent effect”. Moreover, in series [13], the outcome was Active.
As to `CCCOc1ccc(CNC(=O)[C@H](Cc2c[nH]cn2)NC(=O)CCN)cc1`, the Stability result in [3] is “Stable”. In series [6], the logD was -1.15. In addition, in series [7], the TIME was 1.07 h. Further, the Activity in series [8] is 9.5 nmol/min; in [9] it was 73.3%.
In the case of `NCCC(=O)N[C@@H](Cc1c[nH]cn1)C(=O)NCc1ccc(OCCCO[N+](=O)[O-])cc1`, the Stability entry in [3] was “Stable”. Further, in series [6], the logD is -1.01. Moreover, the TIME in series [7] amounted to 1.17 h. For the same compound, the Activity in series [8] was 6.3 nmol/min; in series [9] it was 74.3%; in series [10], “Dose-dependent effect”. Besides, the EC50 in series [10] came out at 3 µM. Further, the outcome in series [11] was inactive.
On to `NCCC(=O)N[C@@H](Cc1c[nH]cn1)C(=O)NC[C@@H](CO[N+](=O)[O-])O[N+](=O)[O-]`, for which, in series [3], the Stability entry is “Stable”. For the same compound, the Activity result in series [5] is “Active”; in series [8], 5.8 nmol/min; in series [9], 67.2%; in series [10], “Dose-dependent effect”. In series [6], the logD was -2.33. For the same compound, in series [7], the TIME was 1.25 h. In series [10], the EC50 amounted to 169 µM. Further, the result in series [11] was inactive.
Turning to `NCCC(=O)N[C@@H](Cc1cnc[nH]1)C(=O)O` [CARNOSINE], the half-life at 500 µM in series [14] came to 5 min.
